Assays:
[1] = system: Notch 1; assay: Western blot of rat retinal tissue; format: in vivo, rat (Sprague–Dawley); details: increased by STZ; intravitreal AAV9, n = 3; Fig. 8E
[2] = system: VEGFA; assay: Western blot of rat retina; format: in vivo, rat (Sprague–Dawley); details: intravitreal AAV9, n = 3; Fig. S13C
Outline: (§1)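 STZ-diabetic male Sprague–Dawley rats (6–8 weeks) were given intravitreal AAV9 (5 μL, 1 × 10^12 vg/mL) every 8 weeks, with saline controls. Retinal protein was extracted in RIPA with protease and phosphatase inhibitors, run on 10% SDS–PAGE and transferred to PVDF. Membranes were blocked in 5% skimmed milk, probed with primary then secondary antibody, and developed by ECL.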

[3] = system: FBXW7; assay: Western blot of rat retinal tissue; format: in vivo, rat (Sprague–Dawley); details: decreased by STZ; intravitreal AAV9, n = 3; Fig. 8D
[4] = system: HIF-1α; assay: Western blot of rat retina; format: in vivo, rat (Sprague–Dawley); details: intravitreal AAV9, n = 3; Fig. S13B
Outline: as §1

[5] = system: fibronectin; assay: Immunohistochemistry of rat retina; format: in vivo, rat (Sprague–Dawley); details: vs STZ and STZ + NC; intravitreal AAV9, 16 weeks, n = 3; Fig. 6B
Outline: (§2)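 In the STZ-induced DR model in male SD rats, animals received intravitreal AAV9 (5 μL, 1 × 10^12 vg/mL, every 8 weeks; saline control; n = 8/group). At 16 weeks, eyeballs were paraffin-embedded and cut at 5 μm. Immunohistochemistry for fibronectin or PCNA followed, with relative positivity ratio quantified; n = 3.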

[6] = system: VEGFA; assay: Immunohistochemistry of rat retina; format: in vivo, rat (Sprague–Dawley); details: intravitreal AAV9, 16 weeks, n = 3; Fig. 6E
Outline: (§3)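 Male Sprague–Dawley rats, 6–8 weeks old, with STZ-induced diabetic retinopathy. Under intraperitoneal ketamine (80 μg/g) and xylazine (4 μg/g), rats received 5 μL intravitreal AAV9 (1 × 10^12 vg/mL) carrying the test sequence every 8 weeks; saline as control; n = 8 rats per group. At 16 weeks, eyes were paraffin-embedded, cut at 5 μm and immunostained. Relative positivity ratio scored; mean ± SD.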

[7] = system: STAT4; assay: Western blot of rat retinal tissue; format: in vivo, rat (Sprague–Dawley); details: increased by STZ; intravitreal AAV9, n = 3; Fig. 8C
[8] = system: p-AKT; assay: Western blot of rat retinal tissue; format: in vivo, rat (Sprague–Dawley); details: increased by STZ; intravitreal AAV9, n = 3; Fig. 8F
[9] = system: PCNA; assay: Immunohistochemistry of rat retina; format: in vivo, rat (Sprague–Dawley); details: vs STZ and STZ + NC; intravitreal AAV9, 16 weeks, n = 3; Fig. 6C
Outline: as §2

[10] = system: rno-miR-223-3p; assay: qPCR in rat retina; format: in vivo, rat (Sprague–Dawley); details: increased by STZ; intravitreal AAV9, n = 3; Fig. 8A
[11] = system: p-STAT4; assay: Western blot of rat retinal tissue; format: in vivo, rat (Sprague–Dawley); details: increased by STZ; intravitreal AAV9, n = 3; Fig. 8C
[12] = system: HIF-1α; assay: Immunohistochemistry of rat retina; format: in vivo, rat (Sprague–Dawley); details: intravitreal AAV9, 16 weeks, n = 3; Fig. 6D
Outline: as §3

[13] = system: p-mTOR; assay: Western blot of rat retinal tissue; format: in vivo, rat (Sprague–Dawley); details: increased by STZ; intravitreal AAV9, n = 3; Fig. 8G
[14] = system: VEGFA; assay: Western blot in hRECs; format: cell-based, human; details: high glucose (enhanced by HG), n = 3; Fig. S8A, C
[15] = system: hnRNPA2B1; details: ref [33], [34]; cited from earlier work
[16] = system: hRECs; details: high-glucose environment; ref [33], [34]; cited from earlier work
[17] = system: STAT4; assay: Western blot in hRECs; format: cell-based, human; details: high glucose (increased by HG), 1 μM, n = 3; Fig. 4D, E
Outline: (§4)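 hRECs (passages 5–6; 3000 cells/mL) were cultured 120 h in 5.5 mM glucose, 25 mM glucose or mannitol control medium, with 1 μM test peptide or TTR homotetramer added to high glucose. Lysis was in RIPA with protease/phosphatase inhibitors. Lysates were resolved on 10% SDS–PAGE, transferred to PVDF, blocked in 5% milk, probed and developed by ECL.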

[18] = system: p-STAT4; assay: Western blot in hRECs; format: cell-based, human; details: high glucose (increased by HG), 1 μM, n = 3; Fig. 4D, E
Outline: as §4

[19] = system: hRECs; assay: EdU DNA synthesis assay; format: cell-based, human; details: high glucose (25 mM), 1 μM, n = 5; Fig. 2A, B
Outline: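 hRECs (passages 5–6; 3000 cells/mL) were kept in 25 mM glucose medium with 1 μM test peptide or TTR homotetramer, with low-glucose and mannitol controls. DNA synthesis was detected with an EdU labeling kit by confocal imaging, nuclei counterstained with Hoechst 33342; n = 5.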

[20] = system: hRECs; assay: Tube formation assay; format: cell-based, human; details: high glucose, 1 μM, basement membrane matrix, 4 h, n = 5; Fig. 3D, E
Outline: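 hRECs (passages 5–6) in 25 mM glucose medium with 1 μM test peptide or TTR homotetramer, plus low-glucose and mannitol osmotic controls, were plated on basement membrane matrix. Tube formation was then assessed.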

[21] = Kidney and liver pathological indexes; format: in vivo, rat (Sprague–Dawley); details: serum, STZ rats (raised vs normal), intravitreal AAV9
Outline: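 STZ-diabetic male SD rats were given intravitreal AAV9 every 8 weeks (5 μL, 1 × 10^12 vg/mL) or saline. Serum ALT, AST and ALP activities and BUN and creatinine concentrations were measured on an automatic biochemical analyzer.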

[22] = system: hsa-miR-223-3p; assay: qPCR in hRECs; format: cell-based, human; details: high glucose, 1 μM, n = 5, Fig. 4B
Outline: (§5)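 hRECs (passages 5–6) cultured 120 h in high-glucose (25 mM) medium with 1 μM test compound, alongside low-glucose and mannitol osmotic controls. Total RNA extracted and measured by qPCR: STAT4 mRNA normalised to GAPDH; hsa-miR-223-3p against a cel-miR-39-3p spike-in control. n = 5; mean ± SD; one-way ANOVA with LSD test.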

[23] = system: STAT4 mRNA; assay: qPCR in hRECs; format: cell-based, human; details: high glucose, 1 μM, n = 5, Fig. 4A
Outline: as §5

[24] = system: Notch 1; assay: Western blot in hRECs; format: cell-based, human; details: high glucose (increased by HG), 1 μM, n = 3; Fig. 4D, G
Outline: as §4

[25] = system: FBXW7; assay: Western blot in hRECs; format: cell-based, human; details: high glucose (decreased by HG), 1 μM, n = 3; Fig. 4D, F
Outline: as §4

[26] = system: hRECs; assay: Wound healing assay; format: cell-based, human; details: high glucose, 1 μM, 24 h, n = 5; Fig. 3B, C
Outline: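 Wound-healing kit assay on hRECs (passages 5–6) in high-glucose (25 mM) phenol red-free DMEM containing 1 μM test compound. Low glucose (5.5 mM) and mannitol (20 mM) osmotic controls included. Closure followed over 24 h; n = 5; mean ± SD, one-way ANOVA with LSD post hoc test.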

[27] = system: hRECs; assay: Cell entry and localization in hRECs; format: cell-based, human; details: 1 μM, 2 h incubation, HG medium, 37 °C; confocal microscopy; Fig. 1D
Outline: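 Passage-6 hRECs spent 24 h in high-glucose medium at 37 °C, then 2 h with 1 μM test peptide, TTR homotetramer or scrambled peptide. Cells were PBS-washed, fixed (4% PFA, 20 min), permeabilized (0.1% Triton X-100) and stained overnight at 4 °C with anti-hnRNPA2B1, anti-TTR or anti-His-tag. Alexa Fluor 488/594 secondaries and Hoechst 33342 were used; imaging was confocal.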

[28] = system: p-AKT; assay: Western blot in hRECs; format: cell-based, human; details: high glucose (increased by HG), 1 μM, n = 3; Fig. 4D, H
Outline: as §4

[29] = system: p-mTOR; assay: Western blot in hRECs; format: cell-based, human; details: high glucose (increased by HG), 1 μM, n = 3; Fig. 4D, I
Outline: as §4

[30] = system: FBXW7 mRNA; assay: qPCR in hRECs; format: cell-based, human; details: high glucose, 1 μM, n = 5, Fig. 4C
Outline: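 Total RNA came from hRECs grown 120 h in low-glucose, 25 mM high-glucose or mannitol control medium, with 1 μM test peptide or TTR homotetramer in high glucose. FBXW7 mRNA was quantified by qPCR with GAPDH as reference.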

[31] = system: hRECs; assay: Apoptosis; format: cell-based, human; details: Annexin V flow cytometry; hyperglycemia; Fig. S7
Outline: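 hRECs (passages 5–6) were seeded at 3000 cells/mL and grown 120 h in low-glucose (5.5 mM), high-glucose (25 mM) or low-glucose + 20 mM mannitol (osmotic control) medium. TTR homotetramer (1 μM) or test peptide (1 μM) was added to the high-glucose medium. Apoptosis was measured by FITC Annexin V staining and flow cytometry.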

[32] = system: hRECs; assay: CCK-8 proliferation assay; format: cell-based, human; details: 1 μM, 5 days
Outline: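 hRECs (passages 5–6; 3000 cells/mL) were grown in 25 mM glucose medium with 1 μM test peptide or TTR homotetramer, with 5.5 mM glucose and mannitol osmotic controls. Proliferation was read by CCK-8 after 5 days of culture; n = 5.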

## TTR overexpression: Rat TTR (GenBank: AAH86946.1) cloned into the pAAV-MCS vector and packaged in AAV9, intravitreal
[1]
  Notch 1 protein level: significantly reversed
[2]
  VEGFA level (western blot): neither THIP-4 administration nor elevated TTR expression affected the levels
[3]
  FBXW7 protein level: significantly reversed
[4]
  HIF-1α level (western blot): neither THIP-4 administration nor elevated TTR expression affected the levels
[5]
  fibronectin positivity ratio: lower
[6]
  VEGFA level (IHC): neither THIP-4 administration nor TTR overexpression affected the levels
[7]
  STAT4 protein level: significantly reversed
[8]
  p-AKT protein level: significantly reversed
[9]
  PCNA positivity ratio: lower
[10]
  rno-miR-223-3p expression: reversed
[11]
  p-STAT4 protein level: significantly reversed
[12]
  HIF-1α level (IHC): neither THIP-4 administration nor TTR overexpression affected the levels
[13]
  p-mTOR protein level: significantly reversed

## transthyretin [TTR]
[14]
  VEGFA level: neither the THIPs nor TTR could reverse this effect
[15]
  level of hnRNPA2B1: could not affect the level of hnRNPA2B1
[16]
  neovascularization of hRECs: inhibits the neovascularization of hRECs in a high-glucose environment
[17]
  STAT4 protein level: significantly reversed
[18]
  p-STAT4 protein level: significantly reversed
[19]
  DNA synthesis (EdU): significantly reversed this trend
[20]
  tube length (tube formation): reversed by TTR and the THIPs
[21]; Fig. S12D
  ALT activity: could not be affected by TTR or THIP-4
[21]; Fig. S12E
  AST activity: could not be affected by TTR or THIP-4
[21]; Fig. S12F
  ALP activity: could not be affected by TTR or THIP-4
[22]
  hsa-miR-223-3p expression level: reversed in the presence of TTR or the THIPs
[23]
  STAT4 expression level: reversed in the presence of TTR or the THIPs
[24]
  Notch 1 protein level: significantly reversed
[25]
  FBXW7 protein level: significantly reversed
[26]
  wound healing: significantly inhibited the accelerated hREC healing
[27]
  cellular localization: mainly accumulated in the nucleus and their signals overlapped with that of hnRNPA2B1
[28]
  p-AKT protein level: significantly reversed
[29]
  p-mTOR protein level: significantly reversed
[30]
  FBXW7 expression level: this trend was reversed
[31]
  apoptosis: not significantly influenced
[32]; high glucose (25 mM), n = 5, Fig. 2C
  proliferation (CCK-8), high glucose: significantly abrogated
[32]; low glucose (5.5 mM), Fig. S6
  proliferation (CCK-8), low glucose: neither TTR nor the THIPs inhibited hREC proliferation

Reference: article PMC12008863 (Journal of Translational Medicine, 2025)
